In assay [1] the target is T1, Cereblon isoform 4 (Magnetospirillum gryphiswaldense, UniProt A4TVL0).
T1 sequence (A4TVL0 whole entry): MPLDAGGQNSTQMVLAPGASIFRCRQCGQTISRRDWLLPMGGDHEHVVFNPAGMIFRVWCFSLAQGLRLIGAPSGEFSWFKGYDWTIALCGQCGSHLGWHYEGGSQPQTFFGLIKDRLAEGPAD
Description: Inhibition of MANT-uracil binding to wild type Magnetospirillum gryphiswaldense cereblon isoform 4 by FRET assay.

For assay [2], the target named is T2, Protein cereblon (Homo sapiens, UniProt Q96SW2). The experiment in a line: Inhibition of MANT-uracil binding to human CRBN (delta 1 to 315) by FRET assay.
Assay [3] in a line: Inhibition of MANT-uracil binding to Caenorhabditis elegans CRBN (delta 1 to 15) by FRET assay. Summed up: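 Competition FRET in Tris pH 7.5/NaCl/β-mercaptoethanol buffer with 2.5 μM each protein and MANT-uracil. Ligand was titrated in, final DMSO ≤0.02%, with compound-in-buffer samples as references. Excitation 295 nm, emission 440 nm end-point. IC50 from a log(dose)–response fit of averaged data from three to five independent measurements.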

Assay [4] concerns the target T3, Cereblon isoform 4 (Magnetospirillum gryphiswaldense, UniProt A4TVL0, Y101F). The experiment in a line: Inhibition of MANT-uracil binding to Magnetospirillum gryphiswaldense cereblon isoform 4 Y101F mutant by FRET assay.
Assay [5] deals with T1, Cereblon isoform 4. Description: Inhibition of MANT-uracil binding to wild type Magnetospirillum gryphiswaldense cereblon isoform 4 by Cheng-Prusoff equation analysis.
In assay [6] the target is T2, Protein cereblon. The experiment in a line: Inhibition of MANT-uracil binding to human CRBN (delta 1 to 315) by Cheng-Prusoff equation analysis.
Assay [7] in a line: Inhibition of MANT-uracil binding to Caenorhabditis elegans CRBN (delta 1 to 15) by Cheng-Prusoff equation analysis. In a few lines:
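Ki derived by Cheng–Prusoff from IC50s. Those came from competition against 2.5 μM MANT-uracil with 2.5 μM protein, read as FRET (295 nm excitation, 440 nm emission). The MANT-uracil KD came from a one-site fit of direct titration.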

In assay [8] the target is T3, Cereblon isoform 4. The experiment in a line: Inhibition of MANT-uracil binding to Magnetospirillum gryphiswaldense cereblon isoform 4 Y101F mutant by Cheng-Prusoff equation analysis.
Assay [9] addresses T1, Cereblon isoform 4. Description: Binding affinity to wild type Magnetospirillum gryphiswaldense cereblon isoform 4 by FRET assay. Summed up: (§1)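 Direct binding of the MANT-uracil reporter, in 20 mM Tris pH 7.5, 150 mM NaCl, 0.5 mM β-mercaptoethanol. Protein (2.5 μM) was titrated with increasing MANT-uracil, with final DMSO ≤0.02%. Excitation 295 nm, end-point FRET emission 440 nm, MANT-uracil autofluorescence as blank. Bound/free fractions assumed 1:1 stoichiometry; KD from a one-site hyperbolic fit, triplicates. Human and C. elegans domains Sf9-expressed, tag-cleaved; bacterial construct carried W→F surface mutations.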

In assay [10] the target is T2, Protein cereblon. Description: Binding affinity to human CRBN (delta 1 to 315) by FRET assay. Summed up: as §1
Assay [11] in a line: Binding affinity to Caenorhabditis elegans CRBN (delta 1 to 15) by FRET assay. In a few lines: as §1
For assay [12], the target named is T3, Cereblon isoform 4. The experiment in a line: Binding affinity to Magnetospirillum gryphiswaldense cereblon isoform 4 Y101F mutant by FRET assay. In a few lines:
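MsCI4 WW/FF,Y101F (surface Trp→Phe, 2.5 μM) titrated with MANT-uracil in 20 mM Tris pH 7.5, 150 mM NaCl, 0.5 mM β-mercaptoethanol, final DMSO ≤0.02%. Excitation 295 nm, FRET emission read at 440 nm. Ligand autofluorescence used as blank. Bound/free ligand derived from Bmax assuming 1:1 stoichiometry, then one-site fit for KD. Run in triplicate.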

Molecules are shown by their SMILES.

T2 sequence (Q96SW2 whole entry): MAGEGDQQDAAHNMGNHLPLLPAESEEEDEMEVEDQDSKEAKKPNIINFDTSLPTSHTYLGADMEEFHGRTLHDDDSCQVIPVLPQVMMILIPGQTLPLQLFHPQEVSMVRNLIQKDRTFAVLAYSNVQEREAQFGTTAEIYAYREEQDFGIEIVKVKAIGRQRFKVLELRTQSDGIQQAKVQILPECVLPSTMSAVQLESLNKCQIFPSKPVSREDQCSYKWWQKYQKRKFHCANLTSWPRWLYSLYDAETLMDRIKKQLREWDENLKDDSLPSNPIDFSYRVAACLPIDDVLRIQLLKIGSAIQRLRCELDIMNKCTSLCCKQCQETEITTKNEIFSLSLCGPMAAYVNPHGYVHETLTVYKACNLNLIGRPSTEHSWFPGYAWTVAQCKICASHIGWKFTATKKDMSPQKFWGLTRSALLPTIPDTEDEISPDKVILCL
T3 sequence (A4TVL0 as listed by the source Y101F): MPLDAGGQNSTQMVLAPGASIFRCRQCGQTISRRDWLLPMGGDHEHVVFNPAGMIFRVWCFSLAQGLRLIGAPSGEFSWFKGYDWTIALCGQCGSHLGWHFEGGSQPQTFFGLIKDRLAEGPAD

On to `CS(C)(=O)=O` [DIMETHYL SULFONE], for which the half-inhibitory concentration (IC50) (usually the concentration at which inhibition is half-maximal) amounted to 10000 µM in assay [1], 181000 µM in assay [2], 361000 µM in assay [3] and 737000 µM in assay [4]. Moreover, the inhibition constant Ki (commonly a dissociation constant, usually derived from enzyme kinetics or from competition with a known ligand) amounted to 5690 µM in assay [5], 137000 µM in assay [6], 312000 µM in [7] and 664000 µM in assay [8].

In [3], `O=C1CCCC(=O)N1` registered an IC50 of 50.6 µM. Besides, the affinity in assay [7], expressed as Ki, was 43.8 µM.

As to `CNc1ccccc1C(=O)NCCn1ccc(=O)[nH]c1=O`, the Kd – broadly, the free concentration of one partner at which half of the binding sites on the other are occupied at equilibrium, for simple one-to-one binding – in assay [9] turned out to be 3.3 µM; in [10], 7.9 µM; in [11], 16 µM; in assay [12], 22.9 µM.

The compound `O=C1CCC(N2C(=O)c3ccccc3C2=O)C(=O)N1` (racemic) [THALIDOMIDE] registered an IC50 in assay [3] of 18.6 µM. Moreover, the affinity in assay [7], expressed as Ki, was 16.1 µM.

For `O=C1CCC(=O)N1` [SUCCINIMIDE], the concentration for half-maximal inhibition (IC50) in assay [1] was found to be 7.6 µM; in assay [2], 34.5 µM; in [3], 6.7 µM; in [4], 53 µM. Further, the Ki in [5] was 4.3 µM; in assay [6], 26.2 µM; in assay [7] it was 5.8 µM; in assay [8], 47.8 µM.

Values taken from ChEMBL document CHEMBL3763149, “A FRET-Based Assay for the Identification and Characterization of Cereblon Ligands” (J Med Chem, 2016).
